# Measured values collected from several papers.
# Compare with care: the assays were run in different laboratories.
# Observed: enzyme activity
# Action: inhibitor
# MAP3K1: Mitogen-activated protein kinase kinase kinase 1 (MAP3K1, Homo sapiens, UniProt Q13233)
# MAP3K11: Mitogen-activated protein kinase kinase kinase 11 (MAP3K11, Homo sapiens, UniProt Q16584)
# HIPK1: Homeodomain-interacting protein kinase 1 (HIPK1, Homo sapiens, UniProt Q86Z02)
Structure (SMILES),target,test,setting,remaining activity [%]
COc1cc(Nc2cnc(C#N)c(O[C@H](C)CN(C)C)n2)ncc1-c1cnn(C)c1,MAP3K1,radiometric,10 µM,99
Cc1ccc(C(=O)Nc2ccc(CN3CCN(C)CC3)c(C(F)(F)F)c2)cc1C#Cc1cnc2cccnn12,"Serine/threonine-protein kinase 36 (STK36, Homo sapiens, UniProt Q9NRP7)",,23.5 nM,100
O=C(NCCCNc1ccnc(Nc2cccc(NC(=O)N3CCCC3)c2)n1)C1CCC1,MAP3K11,radiometric,1 µM,86
CC(C)(O)[C@H]1CC[C@H](Nc2ccc3ncc(-c4cccc(C(F)(F)F)c4)n3n2)CC1,"cAMP-dependent protein kinase catalytic subunit gamma (PRKACG, Homo sapiens, UniProt P22612)",,1 µM,98.6
FC(F)c1nc2ccccc2n1-c1nc(N2CCOCC2)nc(N2CCOCC2)n1,MAP3K1,,10 µM,92
COc1cccc(CCNc2nc3cc(C(=O)O)ccc3c3cnccc23)c1,HIPK1,radiometric,1 µM,16
Cc1cnc(NC2CCOCC2)nc1-n1cnc(C(=O)NC(CN)c2cc(F)cc(Cl)c2)c1 (centres unmarked),"Hepatocyte growth factor receptor (MET, Homo sapiens, UniProt P08581, Y1230D)",radiometric,1 µM,97
O=C(NCCCNc1nc(Nc2cccc(CN3CCOCC3)c2)ncc1C1CC1)C1CCC1,MAP3K11,radiometric,1 µM,38
CCCOc1ccc(OC)c(F)c1C(=O)c1ccc(C(=O)N[C@@H]2CNC[C@H]2NC(=O)c2ccc3[nH]ncc3c2)cc1,"Mitogen-activated protein kinase 1 (Mapk1, Mus musculus, UniProt P63085)",,10 µM,100
Cc1nn(CC(F)(F)F)cc1Nc1ncc(C2CC2)c(NCc2ccc(S(N)(=O)=O)cc2)n1,MAP3K11,radiometric,1 µM,89
O=C(O)c1ccc2c(c1)nc(Nc1ccc3ccccc3c1)c1ccncc12,HIPK1,radiometric,1 µM,13
